Screening data (PubChem)
In the library only some 5.2% were active in any assay of this set; here they are far more common.
HCV NS3 hel inh: blocks Hepatitis C virus NS3 helicase unwinding. inhibition, % at 10.9 µM. AID 1800. 0.56% of 290,000 active. NS3 helicase DNA unwinding, Cy5 molecular beacon fluorescence;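 active = inhibition above the mean of all tested compounds plus 3 SD, set per campaign, cut at about 35% in these data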;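 note: 0% = DMSO wells and 100% = thioflavine S control wells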
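Assay system: hepatitis C virus NS3 helicase domain fragment enzyme. Also added: annealed dual-labelled DNA beacon duplex, ATP-started. Timing: 1 h reaction at 25 °C, ATP-initiated. Technique: Cy5 fluorescence at 0 and 60 min, beacon hairpin quenching. Evaluation: % inhibition of unwinding. Replication: one well per compound.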
ALR inh: inhibitors of human sulfhydryl oxidase ALR. P55789. inhibition, % (no concentration beside the values). purified ALR, DTT oxidation, H2O2 HRP-luminol luminescence. 3.8% of 290,000 active. AID 485317;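 active = mean replicate inhibition above about 79%, with every replicate also reaching it, limit read from the data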
Target sequence (P55789 whole entry, looked up): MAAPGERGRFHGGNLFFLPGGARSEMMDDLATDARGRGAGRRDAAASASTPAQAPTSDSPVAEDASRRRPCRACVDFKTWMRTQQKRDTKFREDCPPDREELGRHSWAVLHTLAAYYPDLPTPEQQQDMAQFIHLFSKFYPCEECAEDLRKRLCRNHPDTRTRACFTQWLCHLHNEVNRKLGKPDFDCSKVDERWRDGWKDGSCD
ZTA counter: counter-screen for EBNA-1 inhibitors: inhibitors of Epstein-Barr virus ZTA. 0.15% of 320,000 active. P03206. inhibition, % at 11 µM. ZTA-DNA binding, fluorescence polarization; in the data active = inhibition above about 33%
Target sequence (P03206 whole entry, looked up): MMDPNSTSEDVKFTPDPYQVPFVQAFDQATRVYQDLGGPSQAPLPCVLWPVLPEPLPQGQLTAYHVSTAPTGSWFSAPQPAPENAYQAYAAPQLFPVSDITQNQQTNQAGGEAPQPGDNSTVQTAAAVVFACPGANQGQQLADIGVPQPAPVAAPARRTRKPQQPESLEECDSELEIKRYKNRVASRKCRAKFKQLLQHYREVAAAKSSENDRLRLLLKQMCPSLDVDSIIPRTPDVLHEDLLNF
PfM18AAP inh: PfM18AAP enzyme inhibition; recombinant PfM18AAP, H-Glu-NHMec fluorogenic cleavage; inhibition, % at 7.35 µM; 1.2% of 290,000 active; AID 1822;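 active = inhibition above the campaign mean inhibition over all tested compounds plus 3 SD, cut at about 28% in these data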;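 note: 0% = plate median of test compound wells and 100% = 2 mM ZnCl2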
EBNA-1 inhibitor: blocks EBNA-1 binding to DNA | EBNA-1 DNA binding, fluorescence polarization | inhibition, % at 14.8 µM | 0.34% of 300,000 active | AID 1950; in the data active = inhibition above about 28%
core dimer inh: HCV core protein dimerization inhibition; TR-FRET GST/Flag-core106 dimerization, 1536-well; inhibition, % at 5 µM; 0.33% of 300,000 active;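 active = inhibition above the mean of all tested compounds plus 3 SD, set per screening campaign, cut at about 45% in these data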
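Assay system – GST-tagged and Flag-tagged HCV core protein residues 1-106 · Quantity – core106 proteins, GST 13.5 nM and Flag 17 nM · Benchmarks – unlabelled core106 and no-GST-core106 wells · Read-out basis – percent inhibition of core106 dimerization signal · Detection – time-resolved FRET, ex 340 nm, em 617 and 671 nm · Schedule – 4 h at 22.5 °C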
An asterisk follows results filed as active; ? = inconclusive; · = not tested or not shown.

SMILES | HCV NS3 hel inh | ALR inh | ZTA counter | PfM18AAP inh | EBNA-1 inhibitor | core dimer inh
CC1=Nc2ccccc2N=C(N)C1c1ccccc1 (stereo not given) | -1 | 96* | 14 | -2 | 2 | -4
Cc1ccn2cc(-c3ccc(Br)cc3)nc2c1 | -2 | · | -11 | -6 | -8 | 3
COc1ccc(Nc2ccc(OC)cc2)cc1 | 8 | 99* | 5 | 20 | 3 | -16
O=C(C1CCC1)N1CCC(O)(c2cccc(F)c2)CC1 | 3 | · | 1 | -1 | -5 | -3
CC(C)C[C@H](N)c1nnc(SCC(=O)Nc2ccc(Br)cc2)o1 | -12 | 99* | -8 | -3 | -17 | -1
O=[N+]([O-])c1ccccc1S(=O)(=O)N1CCN(S(=O)(=O)c2ccc3c(c2)OCCO3)CC1 | · | -2 | · | · | · | ·
COc1ccc(-c2n[nH]c(=S)nc2-c2ccc(OC)cc2)cc1 | 8 | -1 | 9 | 7 | 1 | 2
COc1ccc(-n2c(Cc3cccn3C)nnc2SCC(=O)Nc2ccc3c(c2)OCCO3)cc1 | 14 | 32 | 13 | 1 | 7 | -1
C/C(=N/NC(=O)c1sc(NS(=O)(=O)c2ccc(C)cc2)nc1C)c1sc(N)nc1C | 8 | 99* | 16 | -4 | 5 | -14
CCCCn1c(NC(=O)c2ccccc2)c(C#N)c2nc3ccccc3nc21 | 40* | · | · | 19 | · | ·
CCC(C)c1ccc(O)c(NC(=S)NC(=O)c2cccnc2)c1 (stereo not given) | 13 | 98* | 1 | 19 | 0 | 1
N#CC1=C(N)Oc2cc(N)ccc2C1c1ccc(F)cc1 (stereo not given) | 17 | 98* | -12 | 11 | 0 | 0
CC(=O)N[C@@H](Cc1c[nH]c2ccccc12)C(=O)OCc1cc(C(F)(F)F)cc(C(F)(F)F)c1 | · | · | -12 | · | 2 | -9
N#CC1=C(N)SC(N)=C(C#N)C1c1cccc(Oc2ccccc2)c1 | 17 | 14 | 11 | 3 | 2 | 18
Cc1nn(C)cc1/C=C/C(=O)c1ccc(O)cc1 | 1 | 99* | 9 | 3 | 8 | 1
Cc1nnc(NC(=O)c2cc(-c3ccco3)nc3ccccc23)s1 | · | 0 | -2 | · | 23 | 78*
Cc1nc(SCc2cccc(F)c2)[nH]c(=O)c1C#N | 19 | 84* | -11 | 4 | 6 | 1
CC1CN(C(=O)c2ccccc2Nc2ccc(SC(F)F)cc2)CC(C)O1 (stereo not given) | 9 | 99* | 0 | -14 | 14 | 6
O=C(Nc1cccc(-c2nc3ccccc3[nH]2)c1)c1ccccn1 | 0 | 0 | 11 | 31* | 9 | -5
Cc1ccc(S(=O)(=O)NNC(=O)c2ccc3ccccc3n2)cc1 | -13 | 88* | -17 | 5 | -14 | -6
COC(=O)c1ccc(/C=N/Nc2nc3ccccc3[nH]2)cc1 | 8 | 51 | -4 | 8 | -14 | -15
Cc1ccc(NC(=S)NCCCN2CCOCC2)cc1 | 4 | 39 | 4 | -8 | 9 | -5
COc1ccc(/C=N/NC(=O)c2cccc(Br)c2)cc1CSc1ccccn1 | -6 | -3 | 2 | -5 | 3 | 10
Cc1cc(C)c2sc(NNC(=O)c3ccc(S(=O)(=O)N4CCc5ccccc5C4)cc3)nc2c1 | 4 | -12 | 22 | 23 | 6 | 64*
COc1ccc(C(=O)CSc2cc(C)nc3nc(C)nn23)cc1OC | -4 | 98* | 2 | -6 | -8 | 0
SMILES | HCV NS3 hel inh | ALR inh | ZTA counter | PfM18AAP inh | EBNA-1 inhibitor | core dimer inh
CC(C)(C)c1ccc(C(CC(=O)O)NC(=O)Cc2ccccc2)cc1 (stereo not given) | 16 | -4 | 2 | 3 | 14 | -6
O=C(CSc1nnc(-c2ccc(Cl)cc2)n1Cc1ccco1)c1cccs1 | 29 | 16 | -21 | -26 | 10 | 47*
CC(=O)N1CC(=O)N=C1SCC(=O)Nc1nc(-c2ccccc2)c(-c2ccccc2)s1 | 6 | 99* | -8 | 22 | 0 | -52
COc1cccc(CNc2ccc(F)c(Cl)c2)c1OC | -3 | ? | -7 | -3 | -8 | 3
O=C(CSc1nnc(NCc2ccccc2)s1)NC1CCS(=O)(=O)C1 (stereo not given) | 8 | -5 | -3 | -8 | -13 | -5
COc1ccc2cc(/C=C3\SC(=S)NC3=O)c(N3CCOCC3)nc2c1 | 16 | 71 | 5 | -4 | 10 | 7
O=C(CCc1ccc(O)cc1)c1c(O)cc(O)cc1O[C@@H]1O[C@H](CO)[C@@H](O)[C@H](O)[C@H]1O | -10 | 81* | 8 | 6 | 8 | 10
COc1cc(CN2CCC(C(=O)N3CCC(C)CC3)CC2)cc(Br)c1O | 10 | 24 | -2 | 31* | -2 | -4
O=C(CSc1nnc(-c2ccc(F)cc2)c2ccccc12)Nc1ccccc1 | -15 | 99* | -21 | 5 | 10 | 7
COCCN(C(=O)C1CC(=O)N(Cc2ccccc2)C1)c1nc(-c2ccc([N+](=O)[O-])cc2)cs1 (stereo not given) | · | -5 | -2 | · | · | ·
Cc1cccn2c(=O)c3cc(C(=O)NC4CCCCC4)c(=N)n(Cc4ccccc4)c3nc12 | -18 | · | -10 | -4 | 2 | 6
Cc1ccccc1CSCc1ccc(C(=O)NCCCN2CCOCC2)o1 | 8 | 98* | 19 | 0 | 0 | -3
C/C(=N\NC(=O)c1cccc(N/N=C(\C)c2ccccc2)c1)c1ccccc1 | 0 | 87* | -6 | 6 | -6 | 7
CCOC(=O)c1cc(NC(=O)N(C)C2CCCCC2)c(C)nc1C | 2 | 4 | -14 | -2 | -14 | -13
COc1ccc(/C=N/n2c(-c3n[nH]c4c3CCC4)n[nH]c2=S)cc1OC | -4 | -4 | 7 | 15 | -5 | -4
CCCCOc1ccc(CC(=O)NO)cc1 | 1 | 91* | 6 | 22 | 6 | -1
Nc1nnc(SCC(=O)Nc2cccc(S(N)(=O)=O)c2)s1 | -7 | -3 | 12 | 1 | 9 | 3
CCCCN(C(=O)CSCC(=O)Nc1ccc(OC)cc1)c1c(N)n(Cc2ccccc2)c(=O)[nH]c1=O | · | 29 | -4 | · | -7 | -1
Cc1ccc(-c2nnc(Nc3ccc4c(c3)OCO4)c3ccccc23)cc1S(N)(=O)=O | -5 | · | -10 | 3 | 1 | 0
COc1cccc(-n2c(C)c3c(OC)cccc(=O)c3c2C)c1 | 17 | · | 3 | 12 | 4 | 52*
C[n+]1c2n(c3ccccc31)N=C(c1ccc(Br)cc1)CS2 | -1 | 99* | -13 | 14 | -20 | -9
Cc1noc(C)c1S(=O)(=O)Nc1ccc2c(c1)CC(=O)N([C@H](C)CO)C[C@H](C)[C@H](CN(C)S(=O)(=O)c1ccc(F)cc1)O2 | · | -3 | · | · | · | ·
